In ChEMBL document CHEMBL5705892, “MK-2206, an allosteric Akt inhibitor, enhances antitumor efficacy by standard chemotherapeutic agents or molecular targeted drugs in vitro and in vivo” (Mol Cancer Ther, 2010):
Activity calls are given as the source filed them. The rule behind the calls is not given here.

Columns and labels:
HCC70 [1] = test: Induction of apoptosis in human HCC70 cells assessed as increase in caspase-3/7 activity at 10 umol/L measured after 48 hrs by caspase-glo 3/7 assay relative to control; type: functional; conditions: dose 10 µmol/L
Procedure, shortened: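 HCC70 breast cells were treated for 48 h with MK-2206 (0, 0.03, 0.3, 3 µmol/L), with or without lapatinib (0, 1, 3, 5, 10 µmol/L). Caspase-3/7 activity was read by Caspase-Glo 3/7 luminescence and expressed as fold induction over DMSO-treated control. The experiment was run twice.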

HCC70 [2] = test: Antiproliferative activity against human HCC70 cells assessed as reduction in cell proliferation measured after 72 hrs by celltiter-glo assay; type: functional, cell-based; conditions: HCC70, 72 h
Procedure, shortened: (§1)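 Cells in RPMI 1640 with 10% heat-inactivated FBS at 37°C and 5% CO₂ were seeded at 2 to 3 × 10³ per well. […] Growth was read as cellular ATP by CellTiter-Glo.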

MDA-MB-468 = test: Antiproliferative activity against human MDA-MB-468 cells assessed as reduction in cell proliferation measured after 72 hrs by celltiter-glo assay; type: functional, cell-based; conditions: MDA-MB-468, 72 h; procedure, shortened: as §1
SK-OV-3 [3] = test: Antiproliferative activity against human SK-OV-3 cells assessed as reduction in cell proliferation measured after 72 hrs by celltiter-glo assay; type: functional, cell-based; conditions: SK-OV-3, 72 h; procedure, shortened: as §1
[4] = target: RAC-alpha serine/threonine-protein kinase (Homo sapiens) (UniProt P31749); test: Inhibition of AKT phosphorylation at S473 residue in human HCC70 cells at 10 umol/L measured up to 24 hrs by Western blot analysis; type: cell-based; conditions: dose 10.0 µmol/L
Sequence of RAC-alpha serine/threonine-protein kinase (Homo sapiens) (P31749 whole entry): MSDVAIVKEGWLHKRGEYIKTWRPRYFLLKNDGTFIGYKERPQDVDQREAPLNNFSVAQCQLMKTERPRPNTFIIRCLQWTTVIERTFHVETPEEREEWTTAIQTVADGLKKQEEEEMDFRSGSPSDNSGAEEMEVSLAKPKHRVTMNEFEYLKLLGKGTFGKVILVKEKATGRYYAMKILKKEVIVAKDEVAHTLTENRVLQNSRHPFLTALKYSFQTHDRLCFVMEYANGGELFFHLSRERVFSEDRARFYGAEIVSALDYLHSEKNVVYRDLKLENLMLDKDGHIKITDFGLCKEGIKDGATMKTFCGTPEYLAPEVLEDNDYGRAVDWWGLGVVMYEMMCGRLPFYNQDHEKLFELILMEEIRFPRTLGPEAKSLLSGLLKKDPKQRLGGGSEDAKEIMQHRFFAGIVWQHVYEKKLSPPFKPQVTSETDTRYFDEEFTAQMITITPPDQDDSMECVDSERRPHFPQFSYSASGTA
Procedure, shortened: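 HCC70 cells at ~70% confluence were exposed to 10 µmol/L lapatinib, 1 µmol/L MK-2206, or both, for 0, 3, 6, 12 or 24 h. Lysates were prepared in Triton X-100/Tris buffer (pH 7.5) with protease and phosphatase inhibitors. Immunoblots after SDS-PAGE and nitrocellulose transfer were probed for pAkt and pS6.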

NCI-N87 = test: Antiproliferative activity against human NCI-N87 cells assessed as reduction in cell proliferation measured after 72 hrs by celltiter-glo assay; type: functional, cell-based; conditions: NCI-N87, 72 h; procedure, shortened: as §1
SK-BR-3 = test: Antiproliferative activity against human SK-BR-3 cells assessed as reduction in cell proliferation measured after 72 hrs by celltiter-glo assay; type: functional, cell-based; conditions: SK-BR-3, 72 h; procedure, shortened: as §1
HCC1954 = test: Antiproliferative activity against human HCC1954 cells assessed as reduction in cell proliferation measured after 72 hrs by celltiter-glo assay; type: functional, cell-based; conditions: HCC1954, 72 h; procedure, shortened: as §1
SK-OV-3 [5] = test: Antitumor activity against human SK-OV-3 cells xenografted in CB17/icr SCID mouse assessed as tumor growth inhibition at 100 mg/kg, po administered 5 days per week for 2 weeks and measured twice a week during compound dosing by caliper method; type: functional, organism-based
Procedure, shortened: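 SK-OV-3 cells were implanted s.c. into female C.B-17/ICR-scid mice, which were randomized at 0.13 cm³, n = 5. Lapatinib (water) was given at 100 mg/kg po on days 0–4 and 7–11. MK-2206 (30% Captisol) was given at 60 or 120 mg/kg po on days 0, 2, 4, 7, 9, 11. Tumor volume by calipers twice weekly.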

[6] = Toxicity in human PC-3 cells xenografted CD1 nude mouse assessed as body weight loss at 5 mg/kg, iv relative to control; type: organism-based; conditions: in vivo
Procedure, shortened: (§2)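 Male CD1-nude mice with s.c. PC-3 tumours (50% Matrigel/50% PBS, left flank), randomized at mean 0.2 cm³, n=5/group, treated from 25 d post-implant. Body weight monitored versus vehicle-only controls.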

PC-3 = test: Antitumor activity against human PC-3 cells xenografted in CD1 nude mouse assessed as reduction in tumor volume at 5 mg/kg, iv by caliper method; type: functional, organism-based
Procedure, shortened: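 Male CD1-nude mice received s.c. PC-3 cells and were treated from day 25 after implant, at 0.2 cm³, n = 5. Docetaxel (0.73% ethanol in saline) was given at 5 mg/kg i.v. on day 0. MK-2206 (30% Captisol) was given at 120 mg/kg po on days 1, 3, 5, 8, 10, 12. Caliper volume twice weekly.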

[7] = Toxicity in human PC-3 cells xenografted CD1 nude mouse assessed as body weight loss at 5 mg/kg, iv measured on day 15 relative to control; type: organism-based; conditions: in vivo, 360 h, time 15 day; procedure, shortened: as §2
Calu-6 = test: Antiproliferative activity against human Calu-6 cells assessed as reduction in cell proliferation measured after 72 hrs by celltiter-glo assay; type: functional, cell-based; conditions: Calu-6, 72 h; procedure, shortened: as §1
[8] = Toxicity in human NCI-H292 cells xenografted CD-1 mouse assessed as death at 50 mg/kg, po administered once daily for 5 days per week for 2 weeks and measured during compound dosing; type: organism-based; conditions: in vivo, 336 h
Procedure, shortened: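 NCI-H292 cells in 50% Matrigel/PBS injected s.c. into flank of female CD1-nude mice; dosing began after 2 wk at mean tumour 0.2 cm³, n = 5/group. […] Body weight and signs monitored; treatment ended day 16.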

NCI-H292 [9] = test: Induction of apoptosis in human NCI-H292 cells assessed as increase in caspase-3/7 activity up to 20 umol/L measured after 48 hrs by caspase-glo 3/7 assay; type: functional, cell-based; conditions: dose <= 20.0 µmol/L
Procedure, shortened: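 Caspase-3/7 activity was measured by Caspase-Glo 3/7 and expressed as fold over DMSO vehicle control. The experiment was done twice.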

A-431 = test: Antiproliferative activity against human A-431 cells assessed as reduction in cell proliferation measured after 72 hrs by celltiter-glo assay; type: functional, cell-based; conditions: A-431, 72 h; procedure, shortened: as §1
NCI-H292 [10] = test: Antitumor activity against human NCI-H292 cells xenografted in CD-1 mouse assessed as tumor growth suppression at 50 mg/kg, po administered once daily for 5 days per week for 2 weeks and measured twice a week during compound dosing by caliper method; type: functional, organism-based
Procedure, shortened: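 Female CD1-nude mice carried s.c. NCI-H292 cells in Matrigel/PBS and were randomized at 0.2 cm³, n = 5. […] MK-2206 (30% Captisol) was given 2 h later at 120 mg/kg po on days 0, 2, 4, 7, 9, 11, or at 360 mg/kg on days 0 and 7. Control received vehicle. Caliper volume twice weekly.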

Mus musculus [11] = test: In vivo inhibition of EGFR in human NCI-H292 cells xenografted mouse assessed as reduction in ERK phosphorylation at T202/Y204 residues at 50 mg/kg, po administered as single dose measured after 14 hrs by Western blot analysis; type: functional, organism-based
NCI-H292 [12] = test: Antiproliferative activity against human NCI-H292 cells assessed as reduction in cell proliferation measured after 72 hrs by celltiter-glo assay; type: functional, cell-based; conditions: NCI-H292, 72 h; procedure, shortened: as §1
NCI-H1299 = test: Antiproliferative activity against human NCI-H1299 cells assessed as reduction in cell proliferation measured after 72 hrs by celltiter-glo assay; type: functional, cell-based; conditions: NCI-H1299, 72 h; procedure, shortened: as §1
HCC827 = test: Antiproliferative activity against human HCC827 cells assessed as reduction in cell proliferation measured after 72 hrs by celltiter-glo assay; type: functional, cell-based; conditions: HCC827, 72 h; procedure, shortened: as §1
Mus musculus [13] = test: In vivo inhibition of EGFR in human NCI-H292 cells xenografted mouse assessed as reduction in AKT phosphorylation at S473 residue at 50 mg/kg, po administered as single dose measured after 14 hrs by Western blot analysis; type: functional, organism-based
NCI-H358 = test: Antiproliferative activity against human NCI-H358 cells assessed as reduction in cell proliferation measured after 72 hrs by celltiter-glo assay; type: functional, cell-based; conditions: NCI-H358, 72 h; procedure, shortened: as §1
NCI-H23 = test: Antiproliferative activity against human NCI-H23 cells assessed as reduction in cell proliferation measured after 72 hrs by celltiter-glo assay; type: functional, cell-based; conditions: NCI-H23, 72 h; procedure, shortened: as §1
[14] = target: RAC-alpha serine/threonine-protein kinase (Homo sapiens) (UniProt P31749); test: Induction of AKT phosphorylation at S473 residue in human NCI-H1703 cells at 0.7 nmol/L measured after 8 hrs by MSD assay; type: cell-based; conditions: filed as activator
Procedure, shortened: (§3)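 Lung cancer cells were seeded at 5 × 10⁴ per well, and carboplatin or gemcitabine was added 24 h after plating. Phospho-Akt induction was then measured.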

[15] = target: RAC-alpha serine/threonine-protein kinase (Homo sapiens) (UniProt P31749); test: Induction of AKT phosphorylation at S473 residue in human NCI-H1993 cells at 28 nmol/L measured after 8 hrs by MSD assay; type: cell-based; conditions: filed as activator; procedure, shortened: as §3
[16] = target: RAC-alpha serine/threonine-protein kinase (Homo sapiens) (UniProt P31749); test: Induction of AKT phosphorylation at S473 residue in human NCI-H460 cells at 5 nmol/L measured after 8 hrs by MSD assay; type: cell-based; conditions: filed as activator; procedure, shortened: as §3
[17] = target: RAC-alpha serine/threonine-protein kinase (Homo sapiens) (UniProt P31749); test: Induction of AKT phosphorylation at S473 residue in human NCI-H661 cells at 10 nmol/L measured after 8 hrs by MSD assay; type: cell-based; conditions: filed as activator; procedure, shortened: as §3
[18] = Toxicity in human NCI-H460 cells xenografted CD1 nude mouse assessed as body weight loss at 100 mg/kg, iv administered once a week for 2 weeks measured on day 14 to 16; type: organism-based; conditions: in vivo, 336 h, time 14-16 day
Procedure, shortened: (§4)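 Mice with s.c. NCI-H460 xenografts (50% Matrigel/50% PBS, left flank), randomized at mean 0.2 cm³, n=5/group, treatment started 8 d after implant. Gemcitabine 100 mg/kg i.v. in saline on days 0 and 7; vehicle-only controls. Body weight and physical signs monitored throughout.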

[19] = target: RAC-alpha serine/threonine-protein kinase (Homo sapiens) (UniProt P31749); test: Induction of AKT phosphorylation at S473 residue in human NCI-H441cells at 5 nmol/L measured after 4 to 24 hrs by MSD assay; type: cell-based; conditions: NCI-H441, time 4-24 hrs; procedure, shortened: as §3
[20] = Toxicity in human NCI-H460 cells xenografted CD1 nude mouse assessed as body weight loss at 100 mg/kg, iv administered once a week for 2 weeks measured during compound dosing relative to control; type: organism-based; conditions: in vivo, 336 h; procedure, shortened: as §4
[21] = target: RAC-alpha serine/threonine-protein kinase (Homo sapiens) (UniProt P31749); test: Induction of AKT phosphorylation at S473 residue in human UMC-11 cells at 10 umol/L measured after 4 to 24 hrs by MSD assay; type: cell-based; conditions: dose 10.0 µmol/L, time 4-24 hrs

## CS(=O)(=O)CCNCc1ccc(-c2ccc3ncnc(Nc4ccc(OCc5cccc(F)c5)c(Cl)c4)c3c2)o1 [LAPATINIB]
HCC70 [1]
  fold change (FC): ~2
HCC70 [2]
  IC50: 3.2 µM
MDA-MB-468
  IC50: 4.5 µM
SK-OV-3 [3]
  IC50: > 10 µM
[4]
  inhibition: inactive
NCI-N87
  IC50: 0.04 µM
SK-BR-3
  IC50: 0.03 µM
HCC1954
  IC50: 5.5 µM
SK-OV-3 [5]
  TGI: Active

## CC(=O)O[C@@]12CO[C@@H]1C[C@H](O)[C@@]1(C)C(=O)[C@H](O)C3=C(C)[C@@H](OC(=O)[C@H](O)[C@@H](NC(=O)OC(C)(C)C)c4ccccc4)C[C@@](O)([C@@H](OC(=O)c4ccccc4)[C@H]21)C3(C)C [DOCETAXEL ANHYDROUS]
[6]
  Activity: 4%
PC-3
  Activity: Active
[7]
  Activity: Non-Toxic

## C#Cc1cccc(Nc2ncnc3cc(OCCOC)c(OCCOC)cc23)c1 [ERLOTINIB]
Calu-6
  IC50: 35.6 µM
[8]
  Activity: Non-Toxic
NCI-H292 [9]
  Activity: inactive
A-431
  IC50: 1.9 µM
NCI-H292 [10]
  Activity: Active
Mus musculus [11]
  inhibition: Active
NCI-H292 [12]
  IC50: 0.5 µM
NCI-H1299
  IC50: 21.1 µM
HCC827
  IC50: 0.02 µM
Mus musculus [13]
  inhibition: inactive
NCI-H358
  IC50: 4.4 µM
NCI-H23
  IC50: 10.6 µM

## Nc1ccn([C@@H]2O[C@H](CO)[C@@H](O)C2(F)F)c(=O)n1 [GEMCITABINE]
[14]
  Activity: Active
[15]
  Activity: Active
[16]
  Activity: Active
[17]
  Activity: Active
[18]
  Activity: Non-Toxic
[19]
  Activity: inactive
[20]
  Activity: 7%
[21]
  Activity: inactive
